The values that follow come from PubChem BioAssay AID504768 (Southern Research Specialized Biocontainment Screening …, 2011).

A short description of this experiment: K1F phage lysis inhibition in UTI89, confirmation, capsule biogenesis inhibitor project, UTI89 strain, C7 control, set 4 (AID 504768). Particulars: E. coli UTI89 K1F phage lysis inhibition, OD600; measured here: cytotoxicity CC50. The method in brief: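 Assay system: E. coli UTI89 (K1) and kpsM mutant bacterial cultures / Benchmarks: phage-resistant kpsM mutant culture as control / Schedule: 1.25 h at 37 °C pre-phage, 3 h post-infection read / Repeats: four replicate wells per compound concentration / Reagent: K1F phage infection / Detection: absorbance at 600 nm (OD600) / Compound: 1% DMSO final in wells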
As to `Cc1cc(C)c2nc(NC(=O)c3ccccn3)sc2c1`, the CC50 came to 6.19 µM. The result for `O=C(Nc1nc2ccccc2s1)c1ccncc1` reads 104 µM; that for `O=C(Nc1nc2ccc(F)cc2s1)c1ccccn1`, 3.32 µM. The result for `O=C(Nc1nc2c(F)cc(F)cc2s1)c1ccncc1` reads 71.8 µM; that for `O=C(Nc1nc2ccccc2s1)c1cccnc1`, 129 µM. The figure for `O=C(Nc1nc2c(F)cc(F)cc2s1)c1ccccc1` is 30.9 µM. `O=C(Nc1nc2c(F)cccc2s1)c1ccccn1` had a CC50 of 2.56 µM. The molecule `O=C(Nc1nc2c(F)cc(F)cc2s1)c1cccnc1` returned a CC50 of over 300 µM.

`O=C(Nc1nc2c(Cl)cc(Cl)cc2s1)c1ccccn1` gave a 50% cytotoxic concentration (CC50) of 3.55 µM.
